Measurements published in PMC8259413 (Biochemistry, 2015).

Experiments:
[1] = target: binary Pol β complex (Pol β/sngDNA) (Homo sapiens, UniProt P06746); assay: NMR lineshape analysis; format: binding, rat
Procedure, shortened: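 It was titrated with Mg²⁺-containing nonhydrolyzable matching (0–2:1) or mismatching (0.15–4.6:1) dNTP analogue, followed by ¹H–¹⁵N TROSY/HSQC. Resonances resolved in both dimensions throughout were fitted to a two-state model for koff and KD.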

[2] = target: Pol β binary complex (Pol β/sngDNA) (Rattus norvegicus, UniProt P06766); format: binding; conditions: for ΔH of binding (ITC) / ΔS of binding (ITC): binding to Pol β binary complex, 23 °C
Procedure, shortened: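 Binary complex formed with 20-mer single-nucleotide-gapped duplex DNA (DNA:protein ~1.5:1). Ligands were nonhydrolyzable α,β-imido dNTP analogues, titrated in matched buffer (50 mM HEPES, 100 mM NaCl, 5 mM MgCl₂, 2 mM DTT, pH 7.4) at 1000 rpm with 250 s between injections. Matching analogue: 0.2 mM into 0.013 mM complex. Mismatching analogue: 6 mM into 0.106 mM complex.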

Structure (SMILES) | fold greater koff than that measured for the matching nucleotide ([1]; NMR line shape data) | kex of nucleotide binding/dissociation within the binding cavity ([1]; in the presence of 3.0 mM dApNHpp, estimated) | fold weaker binding than the matching nucleotide ([2]; based upon ITC data) | ΔH of binding (ITC) [2] | ΔS of binding (ITC) [2] | koff (NMR lineshape analysis) ([1]; two-state model, global fit of nine residues, 23 °C)
Nc1ncnc2c1ncn2[C@H]1C[C@H](O)[C@@H](COP(=O)(O)NP(=O)(O)OP(=O)(O)O)O1 [dApNHpp, 2′-deoxyadenosine-5′[(α,β)-imido]triphosphate] | approximately 50 fold | ~7000 s⁻¹ | approximately 300 fold | 37 ± 9 kJ/mol | 195 ± 32 J/mol−K | –
Nc1ccn([C@H]2C[C@H](O)[C@@H](COP(=O)(O)NP(=O)(O)OP(=O)(O)O)O2)c(=O)n1 [dCpNHpp, 2′-Deoxycytidine-5′-[(α,β)-imido]triphosphate] | – | – | – | 93 ± 1 kJ/mol | 432 ± 5 J/mol−K | 5.1 s⁻¹
